Results: ChEMBL document CHEMBL1268876, “Intrinsic electrophilicity of the 4-methylsulfonyl-2-pyridone scaffold in glucokinase activators: role of glutathione-S-transferases and in vivo quantitation of a glutathione conjugate in rats” (Bioorg Med Chem Lett, 2010)

How the values were obtained:
[1] = Chemical stability assessed as formation of compound 2 in pH 7.4 phosphate buffer in presence of 5 mM GSH for 60 mins at 37 degC at 10 uM by UV chromatography; format: physicochemical; conditions: pH 7.4, 1 h
Outline: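 Test compound at 10 µM in 0.1 M phosphate buffer, pH 7.4, with or without 5 mM GSH, 60 min at 37 °C in a shaking water bath open to air. Stopped with ice-cold acetonitrile containing 0.1% formic acid, then centrifuged. Supernatant analyzed by LC–MS/MS and UV (300 nm) on a C18 column with an ammonium formate/acetonitrile gradient.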

Liver microsomes [2] = assay: Metabolic stability in human liver microsomes assessed as formation of compound at 10 uM in presence of 5 mM GSH and in absence of NADPH by UV chromatography; format: ADME, Microsome
Outline: (§1)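 Test compound at 10 µM with 5 mM GSH in human liver microsomes (NADPH-supplemented or not), human liver cytosol, or human placental GST. Incubated 60 min at 37 °C in a shaking water bath open to air; microsomal and cytosolic reactions started by adding the matrix. Controls lacked NADPH and/or GSH. Quenched with ice-cold acetonitrile containing 0.1% formic acid, then centrifuged. Supernatant analyzed by LC–MS/MS with UV detection at 300 nm.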

Liver microsomes [3] = assay: Metabolic stability in human liver microsomes assessed as formation of compound at 10 uM in presence of 5 mM GSH and 1.3 mM NADPH by UV chromatography; format: ADME, Microsome; outline: as §1
[4] = Metabolic stability in presence of human placental GST assessed as formation of compound at 10 uM in presence of 5 mM GSH and 1.3 mM NADPH by UV chromatography; format: ADME; outline: as §1
[5] = Metabolic stability in human liver cytosol assessed as formation of compound at 10 uM in presence of 5 mM GSH and 1.3 mM NADPH by UV chromatography; format: ADME; outline: as §1

| Stability [1] | Stability (Liver microsomes [2]) | Stability (Liver microsomes [3]) | Stability [4] | Stability [5] | SMILES |
| --- | --- | --- | --- | --- | --- |
| Unstable | Unstable | Unstable | Unstable | Unstable | Cc1cnc(NC(=O)[C@H](CC2CCCC2)n2ccc(S(C)(=O)=O)cc2=O)cn1 |
| Stable | Stable | Stable | Stable | Stable | Cc1cnc(NC(=O)[C@H](CC2CCCC2)n2cc(S(C)(=O)=O)ccc2=O)cn1 |

The remaining lines, values behind:

| SMILES | Stability [1] | Stability (Liver microsomes [2]) | Stability (Liver microsomes [3]) | Stability [4] | Stability [5] |
| --- | --- | --- | --- | --- | --- |
| Cc1cnc(NC(=O)[C@H](CC2CCCC2)n2ccccc2=O)cn1 | Stable | Stable | Stable | Stable | Stable |
| Cc1cnc(NC(=O)[C@H](CC2CCCC2)n2cccc(S(C)(=O)=O)c2=O)cn1 | Stable | Stable | Stable | Stable | Stable |
| Cc1cnc(NC(=O)[C@H](CC2CCCC2)n2ccc(Br)cc2=O)cn1 | Stable | Stable | Stable | Unstable | Unstable |
